Converted amounts (≈) assume the structure as drawn.
Key:
Staphylococcus aureus [1] = test: Bactericidal activity against Staphylococcus aureus NCIM-2901 after 72 hrs by two fold serial macrodilution technique; format: functional; conditions: NCIM-2901, 72 h
In short: (§1)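 Serial subcultivation followed 72 h of exposure to compounds dissolved in saline containing 5% DMSO. MBC/MFC was the lowest concentration with no visible growth, taken as 99.5% killing of the original inoculum. Runs were in triplicate, with the mean reading used.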

Bacillus subtilis [2] = test: Bactericidal activity against Bacillus subtilis NCIM-2063 after 72 hrs by two fold serial macrodilution technique; format: functional; conditions: NCIM-2063, 72 h; in short: as §1
Staphylococcus aureus [3] = test: Antimicrobial activity against Staphylococcus aureus NCIM-2901 after 20 hrs by two fold serial macrodilution technique; format: functional; conditions: NCIM-2901, 20 h
In short: (§2)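 Serial macrodilution in 96-well microtiter plates. Compounds were dissolved in saline (0.8% NaCl) containing 5% DMSO, and strains were incubated with a range of concentrations for 20 h at 37 °C on a rotary shaker (160 rpm). MIC was the lowest concentration without growth. Runs were in triplicate, with the mean taken. The negative control was 5% DMSO.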

Cryptococcus neoformans [4] = test: Antimicrobial activity against Cryptococcus neoformans NCIM-3378 after 20 hrs by two fold serial macrodilution technique; format: functional; conditions: NCIM-3378, 20 h
Aspergillus flavus [5] = test: Fungicidal activity against Aspergillus flavus NCIM-539 after 48 to 72 hrs by two fold serial macrodilution technique; format: functional; in short: as §1
Escherichia coli [6] = test: Antimicrobial activity against Escherichia coli NCIM-2256 after 20 hrs by two fold serial macrodilution technique; format: functional; conditions: NCIM-2256, 20 h; in short: as §2
HeLa = test: Cytotoxicity against human HeLa cells by SRB method; format: cell-based
In short: (§3)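 SRB colorimetric growth assay. IC50, in µM, was the concentration inhibiting cell growth by 50% relative to untreated control cells. Runs were in triplicate in three independent experiments, with means reported. The positive control was doxorubicin.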

Bacillus subtilis [7] = test: Antimicrobial activity against Bacillus subtilis NCIM-2063 after 20 hrs by two fold serial macrodilution technique; format: functional; conditions: NCIM-2063, 20 h; in short: as §2
Aspergillus flavus [8] = test: Antimicrobial activity against Aspergillus flavus NCIM-539 after 20 hrs by two fold serial macrodilution technique; format: functional; conditions: NCIM-539, 20 h
Cryptococcus neoformans [9] = test: Fungicidal activity against Cryptococcus neoformans NCIM-3378 after 48 to 72 hrs by two fold serial macrodilution technique; format: functional; in short: as §1
Aspergillus niger [10] = test: Fungicidal activity against Aspergillus niger NCIM-1196 after 48 to 72 hrs by two fold serial macrodilution technique; format: functional; in short: as §1
Salmonella typhimurium [11] = test: Antimicrobial activity against […] after 20 hrs by two fold serial macrodilution technique; format: functional, Salmonella enterica subsp. enterica serovar Typhimurium; conditions: Salmonella enterica; in short: as §2
Salmonella typhimurium [12] = test: Bactericidal activity against […] after 72 hrs by two fold serial macrodilution technique; format: functional, Salmonella enterica subsp. enterica serovar Typhimurium; conditions: Salmonella enterica; in short: as §1
Candida albicans [13] = test: Fungicidal activity against Candida albicans NCIM-3471 after 48 to 72 hrs by two fold serial macrodilution technique; format: functional; in short: as §1
Aspergillus niger [14] = test: Antimicrobial activity against Aspergillus niger NCIM-1196 after 20 hrs by two fold serial macrodilution technique; format: functional; conditions: NCIM-1196, 20 h
MCF7 = test: Cytotoxicity against human MCF7 cells by SRB method; format: cell-based; in short: as §3
Candida albicans [15] = test: Antimicrobial activity against Candida albicans NCIM-3471 after 20 hrs by two fold serial macrodilution technique; format: functional; conditions: NCIM-3471, 20 h
Escherichia coli [16] = test: Bactericidal activity against Escherichia coli NCIM-2256 after 72 hrs by two fold serial macrodilution technique; format: functional; conditions: NCIM-2256, 72 h; in short: as §1

Row | SMILES | MBC (Staphylococcus aureus [1]) [µg/mL] | MBC (Bacillus subtilis [2]) [µg/mL] | MIC (Staphylococcus aureus [3]) [µg/mL] | MIC (Cryptococcus neoformans [4]) [µg/mL] | MFC (Aspergillus flavus [5]) [µg/mL] | MIC (Escherichia coli [6]) [µg/mL] | IC50 (HeLa) [µM] | MIC (Bacillus subtilis [7]) [µg/mL] | MIC (Aspergillus flavus [8]) [µg/mL] | MFC (Cryptococcus neoformans [9]) [µg/mL] | MFC (Aspergillus niger [10]) [µg/mL] | MIC (Salmonella typhimurium [11]) [µg/mL] | MBC (Salmonella typhimurium [12]) [µg/mL] | MFC (Candida albicans [13]) [µg/mL] | MIC (Aspergillus niger [14]) [µg/mL] | IC50 (MCF7) [µM] | MIC (Candida albicans [15]) [µg/mL] | MBC (Escherichia coli [16]) [µg/mL]
1 | O=C1CSC(c2ccccc2)N1c1ccc(Cl)cc1O (stereo not given) | 40 (≈ 131 µM) | 85 (≈ 278 µM) | 25 (≈ 81.8 µM) | 70 (≈ 229 µM) | 115 (≈ 376 µM) | 65 (≈ 213 µM) | 63.7 | 60 (≈ 196 µM) | 80 (≈ 262 µM) | 125 (≈ 409 µM) | 120 (≈ 392 µM) | 55 (≈ 180 µM) | 120 (≈ 392 µM) | 115 (≈ 376 µM) | 90 (≈ 294 µM) | 56.8 | 60 (≈ 196 µM) | 125 (≈ 409 µM)
2 | O=C1CSC(c2ccc([N+](=O)[O-])cc2)N1c1ccc(Cl)cc1O (stereo not given) | 140 (≈ 399 µM) | 140 (≈ 399 µM) | 85 (≈ 242 µM) | 90 (≈ 257 µM) | 135 (≈ 385 µM) | 90 (≈ 257 µM) | 52.2 | 100 (≈ 285 µM) | 75 (≈ 214 µM) | 135 (≈ 385 µM) | 160 (≈ 456 µM) | 80 (≈ 228 µM) | 135 (≈ 385 µM) | 155 (≈ 442 µM) | 100 (≈ 285 µM) | 41 | 95 (≈ 271 µM) | 155 (≈ 442 µM)
3 | O=C1CSC(c2ccc(Cl)cc2Cl)N1c1ccc(Cl)cc1O (stereo not given) | 160 (≈ 427 µM) | 160 (≈ 427 µM) | 90 (≈ 240 µM) | 100 (≈ 267 µM) | 140 (≈ 374 µM) | 70 (≈ 187 µM) | 49.5 | 80 (≈ 214 µM) | 85 (≈ 227 µM) | 150 (≈ 400 µM) | 145 (≈ 387 µM) | 75 (≈ 200 µM) | 155 (≈ 414 µM) | 160 (≈ 427 µM) | 70 (≈ 187 µM) | 48.4 | 90 (≈ 240 µM) | 150 (≈ 400 µM)
4 | O=C1CSC(c2ccc(Cl)cc2)N1c1ccc(Cl)cc1O (stereo not given) | 45 (≈ 132 µM) | 45 (≈ 132 µM) | 20 (≈ 58.8 µM) | 95 (≈ 279 µM) | 155 (≈ 456 µM) | 50 (≈ 147 µM) | 64.4 | 25 (≈ 73.5 µM) | 90 (≈ 265 µM) | 160 (≈ 470 µM) | 165 (≈ 485 µM) | 65 (≈ 191 µM) | 155 (≈ 456 µM) | 160 (≈ 470 µM) | 65 (≈ 191 µM) | 56.2 | 70 (≈ 206 µM) | 165 (≈ 485 µM)
5 | O=C1CSC(c2ccccc2Cl)N1c1ccc(Cl)cc1O (stereo not given) | 55 (≈ 162 µM) | 40 (≈ 118 µM) | 35 (≈ 103 µM) | 90 (≈ 265 µM) | 50 (≈ 147 µM) | 80 (≈ 235 µM) | 62.8 | 20 (≈ 58.8 µM) | 35 (≈ 103 µM) | 135 (≈ 397 µM) | 155 (≈ 456 µM) | 65 (≈ 191 µM) | 135 (≈ 397 µM) | 140 (≈ 411 µM) | 100 (≈ 294 µM) | 56.2 | 55 (≈ 162 µM) | 140 (≈ 411 µM)
6 | COc1ccc(C2SCC(=O)N2c2ccc(Cl)cc2O)cc1 (stereo not given) | 40 (≈ 119 µM) | 40 (≈ 119 µM) | 30 (≈ 89.3 µM) | 65 (≈ 194 µM) | 20 (≈ 59.6 µM) | 35 (≈ 104 µM) | 51.6 | 30 (≈ 89.3 µM) | 15 (≈ 44.7 µM) | 155 (≈ 462 µM) | 150 (≈ 447 µM) | 25 (≈ 74.4 µM) | 110 (≈ 328 µM) | 20 (≈ 59.6 µM) | 80 (≈ 238 µM) | 48.6 | 15 (≈ 44.7 µM) | 45 (≈ 134 µM)
7 | O=C1CSC(c2ccc(O)cc2)N1c1ccc(Cl)cc1O (stereo not given) | 20 (≈ 62.2 µM) | 25 (≈ 77.7 µM) | 6 (≈ 18.6 µM) | 60 (≈ 186 µM) | 35 (≈ 109 µM) | 20 (≈ 62.2 µM) | 63.8 | 15 (≈ 46.6 µM) | 20 (≈ 62.2 µM) |  | 115 (≈ 357 µM) | 25 (≈ 77.7 µM) | 45 (≈ 140 µM) | 40 (≈ 124 µM) | 55 (≈ 171 µM) | 59.4 | 25 (≈ 77.7 µM) | 35 (≈ 109 µM)
